Compounds with a hit are over-represented: about 0.99% of the library has one in this group of screens.
TLR4 MyD88 comp – blocks binding of human TLR4 to MyD88; HeLa CL3-4 TLR4/MyD88 BLA complementation, FRET ratio; hit rate 0.18% among 200,000; O00206+Q99836; inhibition, % at 8.4 µM; in the data active means inhibition above about 25%;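 further: 0% = vehicle and 100% = reference inhibitor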
TLR9-MyD88 inh – inhibitors of human TLR9-MyD88 binding | Q9NR96+Q99836 | CHO BLA complementation TLR9-MyD88, CCF4 FRET ratio | inhibition, % at 4.98 µM | hit rate 0.21% among 340,000;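 active means inhibition above the mean over all tested compounds plus 3 SD, cut at about 21% in these data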;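 further: 0% = DMSO only wells and 100% = clavulanate BLA inhibitor control wells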
MT1-MMP act inh – blocks activation of human MT1-MMP; HT1080 RFP-PRO-GFP cells, GFP/RFP ratio fluorescence, overnight; percent of plate control window, DMSO zero; GFP/RFP ratio change, % at 20 µM; hit rate 0.061% among 360,000; AID 651647;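 active means GFP/RFP ratio change of at least 30% with cell ATP level not reduced by more than half and red fluorescence within 50% of control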
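Test system: HT1080 cells expressing an RFP-PRO-GFP fluorescent reporter construct / Compound dosing: single-point 20 µM compound, 1% DMSO / Schedule: cells overnight before dosing, compound overnight, 37 °C, 5% CO2 / Evaluation: GFP/RFP fluorescence ratio / Control set: DMSO and RFP-L50D-GFP cell wells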
NOD2 RIPK2 PPI – inhibitors of human NOD2-RIPK2 interaction. O43353. CHO BLA complementation NOD2-RIPK2, CCF4 ratio. inhibition, % at 4.98 µM. hit rate 0.38% among 360,000; in the data active means inhibition above about 21%;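 further: 0% = vehicle only and 100% = reference blocker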
SKN-1 block – inhibitors of C. elegans SKN-1; C. elegans VP596 Pgst-4::GFP/RFP ratio, acrylamide-induced, 24 h; inhibition, % at 21.8 µM; hit rate 0.49% among 360,000; AID 624304;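 active means interference check ratio from 0.5 to 1.5 plus GFP to RFP signal ratio inhibition reaching or exceeding a fixed threshold, cut at about 30% in these data, passing the limit was not always enough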
NOD2-RIPK2 conf – NOD2-RIPK2 interaction inhibition confirmed | shares compounds with NOD2 RIPK2 PPI | hit rate 70% among 1,200 | AID 624370 | inhibition, % at 4.98 µM | CHO cells, NOD2-RIPK2 BLA complementation, CCF4 FRET;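 active means mean inhibition across replicates above a set limit taken from the earlier primary screen, cut at about 21% in these data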;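 further: 0% = DMSO-only wells and the high end = clavulanate BLA-blocked wells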
BLA counter – hits BLA reporter in NOD2-RIPK2 inhibitor counterscreen. shares compounds with NOD2 RIPK2 PPI. CHO BLA reporter, CCF4 FRET ratio. inhibition, % at 4.98 µM. hit rate 57% among 1,200. AID 624371;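 active means mean inhibition above the low-control mean inhibition plus three low-control SD, cut at about 11% in these data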;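 further: 0% = DMSO only wells and 100% = clavulanate high control wells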
Numbers without * were called inactive; / = not tested or not shown; ! = not confirmed by another sample.

SMILES	TLR4 MyD88 comp	TLR9-MyD88 inh	MT1-MMP act inh	NOD2 RIPK2 PPI	SKN-1 block	NOD2-RIPK2 conf	BLA counter
CCCCNC(=O)C(C)N(CCN(C)C)C(=O)CCCN1C(=O)NC(c2ccc([N+](=O)[O-])cc2)C(C(=O)OCc2ccccc2)=C1C (stereo not drawn)	/	0	0	22*	5	2	-13
Cc1c(Cl)sn(-c2ccc(Cl)cc2)c1=O	24	4	-4	29*	18	89*	28*
COc1ccccc1Cc1c(C(C)(C)C)nc2cc(C)c(Br)c(C)n12	/	/	1	24*	-4	-3	12*
COc1ccccc1C(=O)NC(=O)COC(=O)CCS(=O)(=O)c1ccc(C)cc1	/	7	-7	-27	-1	/	/
Cc1ccc2nc(SCC(=O)Nc3cc(C(F)(F)F)ccc3N3CCOCC3)[nH]c2c1	13	4	10	34*	-12	15	-1
CCOC(=O)[C@]12Cc3c(cc(OC)c(OC)c3OC)[C@H]1N(C1CCCCC1)C(=O)c1cc(OC)ccc12	/	/	-19	30*	5	28*	-4
Cc1ccc(CNC(=O)c2ccc(C)c(S(=O)(=O)N3CCCCC3)c2)cc1	/	3	3	-9	15	/	/
COc1ccccc1Nc1nc(-c2cccc([N+](=O)[O-])c2)cs1	/	2	1	7	10	/	/
Cc1cc(OCc2nc(-c3cccs3)no2)cc(C)c1Cl	-15	6	-2	-14	-1	/	/
Cc1ccc(CNS(=O)(=O)c2c(C(=O)N3CCCCCC3)c(C)n(C)c2C)cc1	/	3	-1	54*	-8	-1	0
CN(CC(=O)Nc1ccccc1Cl)CC(=O)Nc1ccccc1[N+](=O)[O-]	1	0	1	-3	1	/	/
COc1ccc(N2CCN(CC(=O)Nc3ccc(C)cc3Br)CC2)cc1	/	-8	-1	26*	1	-7	-7
CCOC(=O)C1CCCN(CC(=O)N(C)c2c(N)n(Cc3ccccc3)c(=O)[nH]c2=O)C1 (stereo not drawn)	/	-15	-4	8	13	/	/
CCc1nnc(NC(=O)c2nc(S(=O)(=O)Cc3ccc(C)cc3)ncc2Cl)s1	/	8	0	26*	2	34*	22*
Cc1ccc(C)c(OCC(=O)Nc2ccc(C(=O)O)cc2NC(=O)COc2cc(C)ccc2C)c1	/	-14	-3	-3	12	/	/
O=C(NC(c1ccc(-c2ccccc2)cc1)c1cnccn1)C1CCN(Cc2ccc(Oc3ccccc3)cc2)CC1 (stereo not drawn)	/	/	4	2	-1	/	/
O=C1CC(N2CCN(c3ccccc3)CC2)C(=O)N1c1ccc2c(c1)OCCO2 (stereo not drawn)	16	3	-2	-14	-5	/	/
Cc1ccc(C(=O)c2sc3nsc(C)c3c2N)cc1	5	17	-3	24*	-10	23*	26*
CCOc1ccccc1CNC(=O)C1CCN(c2nnc(C)c3c(C)n(-c4ccc(C)cc4)nc23)CC1	/	-6	-12	37*	1	35*	12*
O=C(Nc1ccc(Cc2ccncc2)cc1)c1ccc([N+](=O)[O-])o1	/	7	3	21*	23	32*	16*
O=C(O)c1cccc(-c2ccc(/C=N/Nc3ccc([N+](=O)[O-])cc3)o2)c1	/	19	-76	28*	8	30*	32*
O=Nc1c(O)[nH]c2ccc(Cl)c(Cl)c12	/	17	-9	28*	-7	26*	15*
CCN1CCN(c2ccc(NC(=O)COc3ccc([N+](=O)[O-])cc3)cc2)CC1	/	0	-2	21*	-7	-2	-2
Cc1cccc(-n2c(SCC(=O)N(C)C3CCS(=O)(=O)C3)nc3ccccc3c2=O)c1C (stereo not drawn)	/	0	0	-10	19	/	/
COc1ccc(C(CNC(=O)c2ccc3c(c2)OCCO3)N(C)C)cc1 (stereo not drawn)	/	-2	1	-2	6	/	/
SMILES	TLR4 MyD88 comp	TLR9-MyD88 inh	MT1-MMP act inh	NOD2 RIPK2 PPI	SKN-1 block	NOD2-RIPK2 conf	BLA counter
FC(F)(F)c1cnc2c(c1)Nc1ccccc1S2	-2	10	-9	22*	17	9	5
O=C(/C=C/c1cccnc1)/C=C/c1cccnc1	/	7	-32	23*	-2	48*	4
Cc1cc([N+](=O)[O-])ccc1-c1ccc(/C=N/NC(=O)c2ccc(Br)o2)o1	/	1	0	40*	19	32*	48*
O=C1C(=O)c2cccnc2-c2ncccc21	/	/	-15	41*	-2	3	4
N#CC(=C1C=CC(=NO)C(Cl)=C1)c1ccccc1	/	/	5	32*	4	39*	14*
O=C(O)c1ccccc1-c1ccccc1C(=O)Nc1nc2ccccc2s1	/	2	-6	3	6	/	/
COc1ccc(Cl)cc1Nc1nc(Cl)nc(NCCO)n1	/	-12	-2	-1	11	/	/
CCN1CCN(C(=O)c2ccc3c(c2)c(C)c(C)n3Cc2ccccc2)CC1	-5	4	1	0	14	/	/
Cc1cc(NC(=O)Nc2ccc(Cl)c(Cl)c2)no1	/	-5	2	0	7	/	/
CC(Oc1ccc([N+](=O)[O-])cc1)C(=O)NCC1CCCO1 (stereo not drawn)	/	-2	-3	1	9	/	/
O=C(CSc1nc2ncc(Br)cc2[nH]1)c1ccc([N+](=O)[O-])cc1	4	-6	3	22*	-1	13	-5
CCN(CC)c1ccc(C2Nc3cccc4cccc(c34)N2)cc1	/	-3	0	-3	-5	/	/
COc1ccc(CCNC(=O)C/C(C)=N/NC(=O)c2ccc([N+](=O)[O-])cc2Cl)cc1OC	/	-5	-1	46*	-10	-4	-2
O=C(C1CCCN(S(=O)(=O)c2ccccc2)C1)N1CCCCC1 (stereo not drawn)	/	-8	-5	-8	-4	/	/
O=C1C(CN2CCCC2)CCCC1CN1CCCC1 (stereo not drawn)	/	-6	1	-20	8	/	/
O=C(N/N=C/c1cc(Cl)cc(Cl)c1O)c1ccncc1	/	18	-10	32*	-10	26*	26*
CCOC(=O)Nc1ccc2c3c(cccc13)-c1ccccc1-2	/	16	-17	34*	17	31*	47*
CCCCCCn1c(SCC(=O)Nc2cc(C)on2)nc2ccccc2c1=O	14	-5	-5	-10	0	/	/
CC(=O)N1CCN(c2ccc(NC(=O)c3ccc([N+](=O)[O-])o3)cc2Cl)CC1	/	4	4	28*	-12	27*	6
CC(C)(C)NC(=S)N/N=C\c1ccc(-c2ccc([N+](=O)[O-])cc2)o1	/	/	-65	43*	10	81*	83*
COC(=O)c1ccc(CNC(=O)CNC(=O)c2sc3ccccc3c2Cl)cc1	/	-4	-1	4	-2	/	/
CCc1ccc2nc(N(CCCN(C)C)C(=O)c3ccc(S(=O)(=O)N4CCc5ccccc5C4)cc3)sc2c1	/	15	4	22*	-2	23*	5

High-throughput results (PubChem)
